Test results as given in ChEMBL document CHEMBL2406960, “Epimeric methylsulfinyladenosine derivatives from the marine ascidian Herdmania momus” (Bioorg Med Chem Lett, 2013).

Key:
[1] = test system: Poliovirus 3; assay: Antiviral activity against Human poliovirus 3 infected in human HeLa cells assessed as inhibition of virus-induced cytopathic effect by MTT assay; assay type: functional, organism-based; settings: Enterovirus C
How it was run: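 Confluent HeLa cells in 96-well plates, in duplicate; samples (20 mg/mL DMSO stock) diluted in MEM/2% FBS, then virus added at 200 CCID50 per well; incubated in CO2 incubator. Protection of cells from virus cytopathic effect read by MTT absorbance and microscopy; EC50 = concentration protecting 50% of cells. Cytotoxicity on mock-infected cells, CC50 = 50% absorbance reduction.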

[2] = test system: Coxsackievirus B3; assay: Antiviral activity against Human coxsackievirus B3 infected in human HeLa cells assessed as inhibition of virus-induced cytopathic effect by MTT assay; assay type: functional, organism-based; settings: Enterovirus B
How it was run: (§1)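 Confluent HeLa monolayers, in duplicate, got samples (20 mg/mL DMSO stock) diluted in MEM/2% FBS, then virus at 200 CCID50 per well, and were incubated under CO2. Protection was read by MTT and by microscopic inspection. EC50 was the concentration protecting 50% of cells from virus-induced cytotoxicity.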

[3] = test system: Coxsackievirus B1; assay: Antiviral activity against Human coxsackievirus B1 infected in human HeLa cells assessed as inhibition of virus-induced cytopathic effect by MTT assay; assay type: functional, organism-based; settings: Enterovirus B; how it was run: as §1
[4] = Cytotoxicity against human HeLa cells by MTT assay; assay type: cell-based
How it was run: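 Mock-infected confluent HeLa cells were treated in duplicate with samples (20 mg/mL DMSO stock) diluted in MEM/2% FBS and incubated under CO2. Viability was read by MTT plus microscopy. CC50 was the concentration that cut mock-infected control absorbance by 50%.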

[5] = Antiviral activity against Human rhinovirus 71 infected in human HeLa cells assessed as inhibition of virus-induced cytopathic effect by MTT assay; assay type: functional, cell-based, Human rhinovirus A71; settings: Rhinovirus A; how it was run: as §1
[6] = Antiviral activity against Human rhinovirus 17 infected in human HeLa cells assessed as inhibition of virus-induced cytopathic effect by MTT assay; assay type: functional, cell-based, Human rhinovirus B17; settings: Rhinovirus B; how it was run: as §1
[7] = test system: rhinovirus B14; assay: Antiviral activity against Human rhinovirus 14 infected in human HeLa cells assessed as inhibition of virus-induced cytopathic effect by MTT assay; assay type: functional, organism-based; settings: Rhinovirus B; how it was run: as §1

C[S+]([O-])C[C@H]1O[C@@H](n2cnc3c(N)ncnc32)[C@H](O)[C@@H]1OC(=O)c1c[nH]c2cc(Br)c(O)cc12 (some centres undefined)
> 100 µg/mL: EC50 [1] | EC50 [2] | EC50 [3] | CC50 [4] | EC50 [5] | EC50 [6] | EC50 [7]

C[S+]([O-])C[C@H]1O[C@@H](n2cnc3c(N)ncnc32)[C@H](OC(=O)c2c[nH]c3cc(Br)c(O)cc23)[C@@H]1O (mixture of isomers)
> 100 µg/mL: EC50 [1] | EC50 [2] | EC50 [3] | CC50 [4] | EC50 [5] | EC50 [6] | EC50 [7]
